Source: ChEMBL document CHEMBL1129594 (J Med Chem, 1996)
Each block holds one compound with its values, some of them ahead of it.

Columns and labels:
Vanilloid receptor = Vanilloid receptor (Rattus norvegicus, UniProt Q9ERZ8+Q9WUD2+O35433); test: Compound tested in vitro for [Ca2+] influx into neonatal rat dorsal root ganglia (DRG); format: functional
Mus musculus [1] = test: In vivo tail-flick latency after peroral administration in mouse as an evaluation of antinociceptive potency; format: functional; conditions: po
Cavia porcellus [2] = test: Threshold dose required to cause increase in airway opening pressure […] of guinea pig after intravenous administration
Mus musculus [3] = test: In vivo tail-flick latency after subcutaneous administration in mouse as an evaluation of antinociceptive potency; format: functional; conditions: sc
Mus musculus [4] = test: Compound tested for in vivo writhing antinociceptive assay in mouse after subcutaneous administration; format: functional; conditions: sc
In short: (§1)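 Female CD-1 mice (20 g), kept on 12 h light/12 h dark and fasted overnight, 10 per group. Drug or vehicle was given sc or orally 55 min before ip acetic acid (0.3 mL, 200 mM). Abdominal constrictions were counted over the 5 min starting 5 min after acid. Effect was taken as the drug/vehicle writhe ratio, and ED50 (dose halving writhes) came from a logistic fit with standard error.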

Mus musculus [5] = test: Compound tested for in vivo writhing antinociceptive assay in mouse after peroral administration; format: functional; conditions: po; in short: as §1
Cavia porcellus [6] = test: Threshold dose required to cause increase in airway opening pressure […] of guinea pig after intravenous administration; format: functional
In short: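 Dunkin-Hartley guinea pigs (400-450 g, n = 4 per group) under urethane (2 g/kg), held at 37 °C. Carotid cannula for blood pressure, jugular cannula for iv drug. Tracheal cannula with ventilation at 60 strokes/min and 10 mL/kg tidal volume. Airway opening pressure was read by differential transducer on the tracheal side arm. Threshold iv dose raising Pao was recorded.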

SMILES: COc1cc(CN/C(S)=N/C=C\c2ccc(Cl)cc2)ccc1O
EC50 (Vanilloid receptor): 41 nM

SMILES: CCCCCCCC/C=C\CCCCCCCC(=O)NCc1ccc(OCCN)c(OC)c1
ED50 (Mus musculus [1]): 184 µmol/kg
Dose (Cavia porcellus [2]): >0.1 µM/kg
ED50 (Mus musculus [3]): 6.3 µmol/kg
ED50 (Mus musculus [4]): 3.06 µmol/kg

SMILES: COc1cc(CNC(=S)NCc2ccc(C(C)(C)C)cc2)ccc1O
EC50 (Vanilloid receptor): 510 nM

SMILES: COc1cc(CN/C(S)=N/C=C/c2ccc(Cl)cc2)ccc1O
EC50 (Vanilloid receptor): 410 nM

SMILES: COc1cc(C/N=C(\S)NCc2ccc(C(C)(C)C)cc2)ccc1OCCN
EC50 (Vanilloid receptor): 170 nM
ED50 (Mus musculus [1]): 1.45 µmol/kg
ED50 (Mus musculus [5]): 2.55 µmol/kg
ED50 (Mus musculus [3]): 0.4 µmol/kg
ED50 (Mus musculus [4]): 0.49 µmol/kg
Dose (Cavia porcellus [6]): 0.062 µM/kg

SMILES: COc1cc(C/N=C(\S)NCCc2ccc(Cl)cc2)ccc1OCCN1C(=O)c2ccccc2C1=O
EC50 (Vanilloid receptor): 53000 nM

SMILES: COc1cc(C/N=C(\S)NCCc2ccccc2)ccc1O
EC50 (Vanilloid receptor): 480 nM

SMILES: COc1cc(C/N=C(\S)NCCc2ccc(Cl)cc2)ccc1OCCN
ED50 (Mus musculus [1]): 22.9 µmol/kg
ED50 (Mus musculus [5]): 11.4 µmol/kg
ED50 (Mus musculus [3]): 4.8 µmol/kg
ED50 (Mus musculus [4]): 3.32 µmol/kg
Dose (Cavia porcellus [6]): 0.137 µM/kg

SMILES: COc1cc(C/N=C(\S)NCCc2ccc(F)cc2)ccc1O
EC50 (Vanilloid receptor): 130 nM

SMILES: COc1cc(C/N=C(\S)NCCc2ccc(Cl)cc2)ccc1O
EC50 (Vanilloid receptor): 56 nM
ED50 (Mus musculus [1]): 370 µmol/kg
ED50 (Mus musculus [3]): 11.8 µmol/kg
ED50 (Mus musculus [4]): 10.1 µmol/kg
Dose (Cavia porcellus [6]): 0.025 µM/kg

SMILES: COc1cc(CNC(=O)CCCC/C=C/C(C)C)ccc1O [CAPSAICIN]
ED50 (Mus musculus [1]): 962 µmol/kg
ED50 (Mus musculus [3]): 10.3 µmol/kg
ED50 (Mus musculus [4]): 5.72 µmol/kg
Dose (Cavia porcellus [6]): 0.018 µM/kg

SMILES: CCCCCCCC/C=C\CCCCCCCC(=O)NCc1ccc(O)c(OC)c1 [OLVANIL]
ED50 (Mus musculus [1]): > 400 µmol/kg
Dose (Cavia porcellus [2]): >0.1 µM/kg
ED50 (Mus musculus [3]): 11.3 µmol/kg
ED50 (Mus musculus [4]): 2.1 µmol/kg

The next lines start with the values.

EC50 (Vanilloid receptor): 710 nM
SMILES: COc1cc(C/N=C(\S)NCCc2ccc(C(C)(C)C)cc2)ccc1OCCN

EC50 (Vanilloid receptor): 3520 nM
SMILES: COc1cc(C/N=C(\S)NCCc2ccc(Cl)cc2)ccc1OCCN(C)C

EC50 (Vanilloid receptor): 130 nM
SMILES: COc1cc(C/N=C(\S)NCCc2ccc(Cl)cc2Cl)ccc1O

EC50 (Vanilloid receptor): > 100000 nM
SMILES: COc1cc(C/N=C(\S)NCCc2ccc(Cl)cc2)ccc1OCC[N+](C)(C)C.O=C([O-])C(F)(F)F

EC50 (Vanilloid receptor): 6140 nM
SMILES: CCOC(=O)NCCOc1ccc(C/N=C(\S)NCCc2ccc(Cl)cc2)cc1OC

EC50 (Vanilloid receptor): 2720 nM
SMILES: COc1cc(C/N=C(\S)NCCc2ccccc2)ccc1OCCN

EC50 (Vanilloid receptor): 2300 nM
SMILES: COc1cc(C/N=C(\S)NCCc2ccc(F)cc2)ccc1OCCN

EC50 (Vanilloid receptor): 5130 nM
SMILES: COc1cc(C/N=C(\S)NCCc2ccc(Cl)cc2)ccc1OCCNC(C)=O

EC50 (Vanilloid receptor): 320 nM
SMILES: COc1cc(C/N=C(\S)NCCc2ccc(Cl)cc2Cl)ccc1OCCN

EC50 (Vanilloid receptor): 7030 nM
SMILES: CNCCOc1ccc(C/N=C(\S)NCCc2ccc(Cl)cc2)cc1OC

EC50 (Vanilloid receptor): 3000 nM
SMILES: COc1cc(C/N=C(\S)NCCc2ccc(Cl)cc2)ccc1OCCNC(=O)OC(C)(C)C
